# According to ChEMBL document CHEMBL4619807, “Exploration of Alternative Scaffolds for P2Y14 Receptor Antagonists Containing a Biaryl Core” (J Med Chem, 2020):
# Calls of active or inactive are those of the source. The rule behind the calls is not given here.
# Columns and labels:
# Mus musculus = assay: Antiasthmatic activity in Aspergillus oryzae protease-mediated C57BL/6J mouse model of allergic asthma assessed as reduction in eosinophil infiltration in bronchoalveolar lavage fluid at 10 mg/kg, ip dosed 30 mins before OVA aerosol challenge and measured 2 days post-challenge by cell differential count assay; type: functional, organism-based
# [1] = Binding affinity to sigma 2 receptor (unknown origin); parameters: species or system Homo sapiens
# [2] = target: Delta-type opioid receptor (Homo sapiens, UniProt P41143); assay: Binding affinity to DOR (unknown origin)
# Sequence of Delta-type opioid receptor (P41143 whole entry): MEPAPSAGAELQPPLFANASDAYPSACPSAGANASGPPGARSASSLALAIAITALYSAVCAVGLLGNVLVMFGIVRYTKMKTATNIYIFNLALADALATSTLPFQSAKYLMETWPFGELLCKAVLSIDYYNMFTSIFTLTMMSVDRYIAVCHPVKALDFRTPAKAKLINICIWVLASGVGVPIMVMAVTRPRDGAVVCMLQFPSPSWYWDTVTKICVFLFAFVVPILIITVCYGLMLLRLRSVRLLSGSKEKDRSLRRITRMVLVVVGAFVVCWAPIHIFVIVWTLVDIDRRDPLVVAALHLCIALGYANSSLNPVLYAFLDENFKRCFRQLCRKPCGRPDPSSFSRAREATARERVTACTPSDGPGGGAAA
# [3] = target: Sigma non-opioid intracellular receptor 1 (Homo sapiens, UniProt Q99720); assay: Binding affinity to sigma 1 receptor (unknown origin)
# Sequence of Sigma non-opioid intracellular receptor 1 (Q99720 whole entry): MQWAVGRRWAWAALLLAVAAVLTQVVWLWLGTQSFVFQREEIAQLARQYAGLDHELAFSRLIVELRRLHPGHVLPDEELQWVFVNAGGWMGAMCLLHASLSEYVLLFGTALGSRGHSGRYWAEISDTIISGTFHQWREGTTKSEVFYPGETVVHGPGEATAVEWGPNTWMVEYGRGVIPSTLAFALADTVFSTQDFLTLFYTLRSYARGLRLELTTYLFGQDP
# Homo sapiens = species: Homo sapiens; assay: Selectivity index, ratio of IC50 for inhibition of MRS4174 binding to human P2Y14R expressed in CHO cells to IC50 for inhibition of MRS4174 binding to mouse P2Y14R expressed in […] cells; type: cell-based
# Summary of the method: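 Ratio of human to mouse IC50 from fluorescent-tracer binding. Human P2Y14R was in CHO cells in a 96-well format. Mouse P2Y14R was in HEK293 cells, with 30 min antagonist pre-incubation and then 20 nM tracer for 30 min at 37 °C. Both read by flow cytometry.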
# P2Y purinoceptor 14 [4] = target: T1, P2Y purinoceptor 14 (Homo sapiens, UniProt Q15391); assay: Inhibition of MRS4174 binding to human P2Y14R expressed in CHO cells pre-incubated for 30 mins before MRS4174 addition and further incubated for 30 mins at pH 7.4 by flow cytomtery based competitive fluorescence assay; type: cell-based
# T1 sequence (Q15391 whole entry): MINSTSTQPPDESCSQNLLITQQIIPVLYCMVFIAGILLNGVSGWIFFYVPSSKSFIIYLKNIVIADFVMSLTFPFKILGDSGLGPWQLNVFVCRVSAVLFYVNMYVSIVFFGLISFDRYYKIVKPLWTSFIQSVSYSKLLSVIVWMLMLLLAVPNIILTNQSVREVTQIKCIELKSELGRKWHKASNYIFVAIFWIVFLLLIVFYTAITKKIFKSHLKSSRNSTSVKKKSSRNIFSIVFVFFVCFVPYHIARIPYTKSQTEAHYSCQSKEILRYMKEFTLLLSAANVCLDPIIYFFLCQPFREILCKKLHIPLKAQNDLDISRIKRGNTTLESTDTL
# Cannabinoid receptor 1 [5] = target: T2, Cannabinoid receptor 1 (Homo sapiens, UniProt P21554); assay: Antagonist activity at CB1 receptor (unknown origin)
# T2 sequence (P21554 whole entry): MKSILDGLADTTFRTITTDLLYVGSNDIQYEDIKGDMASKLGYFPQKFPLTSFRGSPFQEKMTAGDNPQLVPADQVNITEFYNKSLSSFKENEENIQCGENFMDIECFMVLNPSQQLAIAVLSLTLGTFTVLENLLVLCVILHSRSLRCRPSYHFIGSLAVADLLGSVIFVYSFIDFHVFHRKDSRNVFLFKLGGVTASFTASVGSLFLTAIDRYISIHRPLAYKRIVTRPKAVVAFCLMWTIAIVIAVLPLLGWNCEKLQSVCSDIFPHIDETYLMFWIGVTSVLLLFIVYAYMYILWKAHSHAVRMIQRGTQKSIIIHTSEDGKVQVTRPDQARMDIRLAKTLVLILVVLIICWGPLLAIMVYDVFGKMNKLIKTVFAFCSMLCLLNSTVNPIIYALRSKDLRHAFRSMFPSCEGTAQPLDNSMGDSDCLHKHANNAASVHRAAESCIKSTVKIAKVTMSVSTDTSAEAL
# Summary of the method: (§1)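 Tested through the Psychoactive Drug Screening Program as functional agonist and antagonist at CB1 and CB2 cannabinoid receptors, with an upper test concentration of 10 μM.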
# [6] = Unbound fraction in mouse plasma; type: ADME, cell-free
# Summary of the method: (§2)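 Plasma protein binding measured at 10 μM compound in human and mouse plasma, expressed as percent unbound (mean ± SD). Verapamil and warfarin were positive controls.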
# Cannabinoid receptor 2 [7] = target: T3, Cannabinoid receptor 2 (Homo sapiens, UniProt P34972); assay: Agonist activity at CB2 receptor (unknown origin); summary of the method: as §1
# T3 sequence (P34972 whole entry): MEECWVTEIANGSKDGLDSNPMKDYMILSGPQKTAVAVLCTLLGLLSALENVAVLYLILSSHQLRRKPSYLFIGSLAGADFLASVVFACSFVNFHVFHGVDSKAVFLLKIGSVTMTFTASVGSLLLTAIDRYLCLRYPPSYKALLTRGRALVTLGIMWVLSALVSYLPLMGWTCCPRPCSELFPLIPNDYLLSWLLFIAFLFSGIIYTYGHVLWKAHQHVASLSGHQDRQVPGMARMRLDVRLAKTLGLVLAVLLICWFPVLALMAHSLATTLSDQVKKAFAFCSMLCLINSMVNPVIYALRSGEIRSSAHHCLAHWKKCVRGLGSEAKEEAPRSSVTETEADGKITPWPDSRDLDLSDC
# [8] = Unbound fraction in human plasma; type: ADME, cell-free; summary of the method: as §2
# Cannabinoid receptor 2 [9] = target: T3, Cannabinoid receptor 2; assay: Antagonist activity at CB2 receptor (unknown origin); summary of the method: as §1
# Cannabinoid receptor 1 [10] = target: T2, Cannabinoid receptor 1; assay: Agonist activity at CB1 receptor (unknown origin); summary of the method: as §1
# [11] = Aqueous solubility at pH 7.4 by pION method; type: physicochemical
# Summary of the method: (§3)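 Equilibrium aqueous solubility measured by the pION method at pH 4.0 and at pH 7.4, in μg/mL; mean ± SD.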
# [12] = Aqueous solubility at pH 4 by pION method; type: physicochemical; summary of the method: as §3
# P2Y purinoceptor 14 [13] = target: T4, P2Y purinoceptor 14 (Mus musculus, UniProt Q9ESG6); assay: Inhibition of MRS4174 binding to mouse P2Y14R expressed in HEK293 cells pre-incubated for 30 mins before MRS4174 addition and further incubated for 30 mins by flow cytomtery based competitive fluorescence assay; type: cell-based
# T4 sequence (Q9ESG6 whole entry): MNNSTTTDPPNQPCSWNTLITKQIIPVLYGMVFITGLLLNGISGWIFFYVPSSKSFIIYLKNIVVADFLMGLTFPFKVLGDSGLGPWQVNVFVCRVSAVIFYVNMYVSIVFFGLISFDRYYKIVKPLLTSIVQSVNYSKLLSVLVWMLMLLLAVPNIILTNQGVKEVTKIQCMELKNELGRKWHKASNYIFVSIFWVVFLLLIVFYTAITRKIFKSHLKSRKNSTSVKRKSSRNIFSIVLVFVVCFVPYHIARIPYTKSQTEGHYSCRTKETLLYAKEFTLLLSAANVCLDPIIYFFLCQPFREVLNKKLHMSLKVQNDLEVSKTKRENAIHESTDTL
# Summary of the method: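 Competitive whole-cell binding in HEK293 cells stably expressing N-terminally HA-tagged mouse P2Y14R, grown in a 24-well plate to 80–90% confluency. Antagonist given at 1 nM–100 μM in serum-containing EMEM for 30 min at 37 °C, then tracer added at 20 nM final for 30 min.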
# [14] = Binding affinity to 5HT6 receptor (unknown origin); parameters: species or system Homo sapiens
# Translocator protein = Translocator protein (Homo sapiens, UniProt P30536); assay: Binding affinity to TSPO receptor (unknown origin)
# Sequence of Translocator protein (P30536 whole entry): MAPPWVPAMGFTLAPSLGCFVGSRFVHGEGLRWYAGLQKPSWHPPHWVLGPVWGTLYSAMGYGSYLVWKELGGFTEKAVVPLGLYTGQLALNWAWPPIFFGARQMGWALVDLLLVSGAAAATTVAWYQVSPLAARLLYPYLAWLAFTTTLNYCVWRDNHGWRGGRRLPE
# D(1B) dopamine receptor = D(1B) dopamine receptor (Homo sapiens, UniProt P21918); assay: Binding affinity to dopamine D5 receptor (unknown origin)
# [15] = Lipophilicity, change in Constant K of the compound by RP-HPLC analysis relative to PPTN; type: physicochemical
# Summary of the method: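 Lipophilicity taken from reversed-phase HPLC retention time on a C18 column. Elution used a 20 min gradient of 10 to 100% acetonitrile in 10 mM triethylammonium acetate. Reported as Δk against the reference antagonist.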
# [16] = Permeability from apical to basolateral side in human Caco2 cells; type: ADME, cell-based; details: caco-2
# Cytochrome P450 2C9 = Cytochrome P450 2C9 (Homo sapiens, UniProt P11712); assay: Inhibition of CYP2C9 (unknown origin); type: ADME
# Sequence of Cytochrome P450 2C9 (P11712 whole entry): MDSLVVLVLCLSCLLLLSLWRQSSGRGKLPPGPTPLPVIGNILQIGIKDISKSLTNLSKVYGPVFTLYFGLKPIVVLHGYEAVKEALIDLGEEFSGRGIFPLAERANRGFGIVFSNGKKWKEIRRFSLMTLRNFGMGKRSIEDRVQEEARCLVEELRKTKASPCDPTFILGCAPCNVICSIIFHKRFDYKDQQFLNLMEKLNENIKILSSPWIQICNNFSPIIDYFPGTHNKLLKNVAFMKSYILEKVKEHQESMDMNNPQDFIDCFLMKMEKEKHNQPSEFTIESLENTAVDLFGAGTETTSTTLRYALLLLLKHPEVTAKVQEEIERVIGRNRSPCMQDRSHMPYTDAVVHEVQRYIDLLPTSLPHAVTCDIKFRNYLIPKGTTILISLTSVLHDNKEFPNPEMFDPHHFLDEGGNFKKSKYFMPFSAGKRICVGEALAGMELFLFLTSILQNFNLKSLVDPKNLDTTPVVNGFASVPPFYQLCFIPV
# [17] = Plasma concentration in rat at 1 mg/kg, ip after 2 hrs; type: ADME, organism-based
# Summary of the method: (§4)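 Rats dosed intraperitoneally at 1, 3 and 10 mg/kg and intravenously at 0.5 mg/kg. Solubilizing vehicle was aqueous DMSO. Plasma concentrations followed over time up to 12 h. Bioavailability derived from ip exposure relative to the iv dose.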
# [18] = Stability in mouse plasma assessed as compound remaining level at 120 mins; type: ADME, cell-free; details: 2 h
# [19] = Half life in human liver microsomes; type: ADME, Microsome
# HepG2 = assay: Toxicity in human HepG2 cells; type: cell-based
# [20] = Cmax in rat at 10 mg/kg, ip after 3 to 4 hrs; type: ADME, organism-based; parameters: dose 10 mg/kg, route intraperitoneal; details: in vivo; summary of the method: as §4
# [21] = Tmax in rat at 10 mg/kg, ip; type: ADME, organism-based; details: in vivo; summary of the method: as §4
# [22] = Bioavailability in rat at 1 to 10 mg/kg, ip; type: ADME, organism-based; details: in vivo; summary of the method: as §4
# [23] = Stability in rat plasma assessed as compound remaining level at 120 mins; type: ADME, cell-free; details: 2 h
# [24] = Half life in rat at 0.5 mg/kg, iv; type: ADME, organism-based; details: in vivo
# Cytochrome P450 2C19 = Cytochrome P450 2C19 (Homo sapiens, UniProt P33261); assay: Inhibition of CYP2C19 (unknown origin); type: ADME
# Sequence of Cytochrome P450 2C19 (P33261 whole entry): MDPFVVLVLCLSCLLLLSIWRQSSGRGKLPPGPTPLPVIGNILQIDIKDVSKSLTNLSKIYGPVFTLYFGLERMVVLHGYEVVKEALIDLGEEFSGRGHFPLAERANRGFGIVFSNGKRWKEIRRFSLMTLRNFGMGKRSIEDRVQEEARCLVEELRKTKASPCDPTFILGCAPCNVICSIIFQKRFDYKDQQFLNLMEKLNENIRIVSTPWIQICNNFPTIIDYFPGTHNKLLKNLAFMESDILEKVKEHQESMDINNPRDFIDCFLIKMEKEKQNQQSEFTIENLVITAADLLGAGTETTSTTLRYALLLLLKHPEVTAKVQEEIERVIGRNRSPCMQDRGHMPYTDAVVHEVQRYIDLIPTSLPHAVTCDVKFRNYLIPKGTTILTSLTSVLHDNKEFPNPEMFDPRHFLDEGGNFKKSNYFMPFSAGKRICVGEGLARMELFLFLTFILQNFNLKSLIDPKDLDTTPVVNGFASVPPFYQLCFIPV
# [25] = Stability in human plasma assessed as compound remaining level at 120 mins; type: ADME, cell-free; details: 2 h
# [26] = Plasma concentration in rat at 1 mg/kg, ip after 4 hrs; type: ADME, organism-based; summary of the method: as §4
# [27] = Stability in simulated intestinal fluid assessed as compound remaining level at 120 mins; type: physicochemical; details: simulated gi fluid, 2 h
# [28] = target: Voltage-gated inwardly rectifying potassium channel KCNH2 (Homo sapiens, UniProt Q12809); assay: Inhibition of human ERG
# Sequence of Voltage-gated inwardly rectifying potassium channel KCNH2 (Q12809 whole entry): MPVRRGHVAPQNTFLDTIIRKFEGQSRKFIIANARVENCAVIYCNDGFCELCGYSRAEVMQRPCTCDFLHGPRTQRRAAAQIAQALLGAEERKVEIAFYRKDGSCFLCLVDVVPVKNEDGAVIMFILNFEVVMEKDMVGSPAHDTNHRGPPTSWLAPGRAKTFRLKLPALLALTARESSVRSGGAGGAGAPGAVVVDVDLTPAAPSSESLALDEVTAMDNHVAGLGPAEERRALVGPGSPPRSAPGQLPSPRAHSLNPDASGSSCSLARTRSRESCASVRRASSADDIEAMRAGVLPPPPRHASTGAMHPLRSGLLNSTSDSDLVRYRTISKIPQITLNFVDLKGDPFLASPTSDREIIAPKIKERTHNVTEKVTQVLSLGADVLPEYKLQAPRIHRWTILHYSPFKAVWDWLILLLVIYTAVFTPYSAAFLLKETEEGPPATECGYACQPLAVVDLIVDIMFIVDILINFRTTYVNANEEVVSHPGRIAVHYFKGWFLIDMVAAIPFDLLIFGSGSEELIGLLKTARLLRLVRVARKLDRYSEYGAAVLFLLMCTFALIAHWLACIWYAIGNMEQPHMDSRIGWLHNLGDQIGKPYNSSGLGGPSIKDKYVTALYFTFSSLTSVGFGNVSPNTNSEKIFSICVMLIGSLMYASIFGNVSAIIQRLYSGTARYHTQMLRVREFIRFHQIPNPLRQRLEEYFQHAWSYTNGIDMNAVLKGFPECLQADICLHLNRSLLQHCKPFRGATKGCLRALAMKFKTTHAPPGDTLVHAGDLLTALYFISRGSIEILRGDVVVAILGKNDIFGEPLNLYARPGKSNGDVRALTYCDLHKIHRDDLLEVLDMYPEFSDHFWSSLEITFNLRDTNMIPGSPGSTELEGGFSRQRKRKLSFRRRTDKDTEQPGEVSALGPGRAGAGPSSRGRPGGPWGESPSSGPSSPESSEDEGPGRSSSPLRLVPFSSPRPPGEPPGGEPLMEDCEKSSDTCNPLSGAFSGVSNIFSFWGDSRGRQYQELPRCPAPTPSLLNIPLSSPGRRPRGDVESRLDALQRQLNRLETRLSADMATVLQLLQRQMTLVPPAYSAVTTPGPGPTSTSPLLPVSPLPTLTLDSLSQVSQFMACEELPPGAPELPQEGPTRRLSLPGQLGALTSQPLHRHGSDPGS
# Cytochrome P450 2D6 = Cytochrome P450 2D6 (Homo sapiens, UniProt P10635); assay: Inhibition of CYP2D6 (unknown origin); type: ADME
# Sequence of Cytochrome P450 2D6 (P10635 whole entry): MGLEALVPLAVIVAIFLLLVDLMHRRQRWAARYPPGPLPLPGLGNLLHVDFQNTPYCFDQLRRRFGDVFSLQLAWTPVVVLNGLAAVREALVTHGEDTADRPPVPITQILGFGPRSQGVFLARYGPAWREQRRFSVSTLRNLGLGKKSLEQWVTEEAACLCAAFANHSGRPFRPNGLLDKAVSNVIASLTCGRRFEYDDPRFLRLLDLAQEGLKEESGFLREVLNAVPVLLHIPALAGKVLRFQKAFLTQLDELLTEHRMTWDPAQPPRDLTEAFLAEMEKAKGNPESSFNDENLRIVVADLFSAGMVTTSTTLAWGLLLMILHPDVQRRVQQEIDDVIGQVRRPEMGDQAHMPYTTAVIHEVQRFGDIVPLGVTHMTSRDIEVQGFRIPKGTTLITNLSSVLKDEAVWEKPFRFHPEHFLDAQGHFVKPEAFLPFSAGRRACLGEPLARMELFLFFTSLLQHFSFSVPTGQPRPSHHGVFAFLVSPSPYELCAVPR
# [29] = Half life in rat at 1 mg/kg, ip; type: ADME, organism-based; details: in vivo
# [30] = Stability in simulated gastric fluid assessed as compound remaining level at 120 mins; type: physicochemical; details: simulated gi fluid, 2 h
# [31] = Half life in rat liver microsomes; type: ADME, Microsome
# [32] = Half life in mouse liver microsomes; type: ADME, Microsome
# [33] = Drug level in rat at 10 mg/kg, ip after 12 hrs; type: ADME, organism-based; details: in vivo; summary of the method: as §4
# [34] = target: 5-hydroxytryptamine receptor 1D (Homo sapiens, UniProt P28221); assay: Binding affinity to 5HT1D receptor (unknown origin)
# Sequence of 5-hydroxytryptamine receptor 1D (P28221 whole entry): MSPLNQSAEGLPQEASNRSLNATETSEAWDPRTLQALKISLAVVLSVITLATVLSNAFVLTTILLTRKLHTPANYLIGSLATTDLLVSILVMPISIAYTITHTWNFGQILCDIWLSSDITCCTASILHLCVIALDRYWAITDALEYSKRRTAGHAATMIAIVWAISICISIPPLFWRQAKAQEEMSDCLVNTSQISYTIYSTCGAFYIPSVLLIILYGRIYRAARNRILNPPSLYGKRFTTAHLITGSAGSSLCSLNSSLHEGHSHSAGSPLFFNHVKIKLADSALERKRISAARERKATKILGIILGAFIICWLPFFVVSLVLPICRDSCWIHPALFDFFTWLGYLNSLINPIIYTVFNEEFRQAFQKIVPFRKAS
compound,measurement,setting,value
C#CCCCCN1CCC(c2ccc(-c3cc(C(=O)O)cc4cc(-c5ccc(C(F)(F)F)cc5)ccc34)cc2)CC1,Activity,Mus musculus,Active
NC(=O)c1ccc(-c2cc(C(=O)O)cc(-c3cn(-c4ccc(C(F)(F)F)cc4)nn3)c2)cc1,Ki,[1],2.91 µM
same,Ki,[2],2.48 µM
same,Ki,[3],0.5 µM
O=C(O)c1cc(-c2ccc(N3CCNCC3)cc2)cc(-n2cc(-c3ccc(C(F)(F)F)cc3)nn2)c1,Ki,[1],6.7 µM
same,Ratio IC50,Homo sapiens,2.1
O=C(O)c1cc(-c2ccc(C34CCNCC3C4(F)F)cc2)cc(-n2cc(-c3ccc(C(F)(F)F)cc3)nn2)c1 (stereo not given),IC50,P2Y purinoceptor 14 [4],0.639 µM
O=C(O)c1cc(-c2ccc(C3CCNCC3)cc2)cc(-n2cc(-c3ccc(C(F)(F)F)cc3)nn2)c1,Activity,Mus musculus,inactive
O=C(O)c1cc(-c2ccc(C3CCNCC3)cc2)cc(-c2cn(-c3ccc(C(F)(F)F)cc3)nn2)c1,EC50,Cannabinoid receptor 1 [5],> 10 µM
same,Fu,[6],1.33%
same,EC50,Cannabinoid receptor 2 [7],> 10 µM
same,Ki,[2],3.79 µM
same,Fu,[8],1.25%
same,Activity,Mus musculus,Active
same,EC50,Cannabinoid receptor 2 [9],> 10 µM
same,EC50,Cannabinoid receptor 1 [10],> 10 µM
O=C(O)c1cc(-c2ccc(C3CCNCC3)cc2)c2ccc(-c3ccc(C(F)(F)F)cc3)cc2c1 [PPTN],EC50,Cannabinoid receptor 1 [5],> 10 µM
same,EC50,Cannabinoid receptor 2 [7],> 10 µM
same,solubility,[11]; buffer,0.36 µg/mL
same,Activity,Mus musculus,Active
same,EC50,Cannabinoid receptor 2 [9],> 10 µM
same,EC50,Cannabinoid receptor 1 [10],> 10 µM
same,solubility,[12]; buffer,1.1 µg/mL
NC(=O)c1ccc(-c2cc(C(=O)O)cc(-n3cc(-c4ccc(C(F)(F)F)cc4)nn3)c2)cc1,IC50,P2Y purinoceptor 14 [13],0.902 µM
same,Ki,[14],6.89 µM
same,Ratio IC50,Homo sapiens,3.4
CC(=O)N1CCC(c2ccc(-c3cc(C(=O)O)cc4cc(-c5ccc(C(F)(F)F)cc5)ccc34)cc2)CC1,Ki,Translocator protein,0.51 µM
same,solubility,[11]; buffer,2.32 µg/mL
same,Ki,D(1B) dopamine receptor,4.38 µM
same,Activity,Mus musculus,Active
same,solubility,[12]; buffer,0.09 µg/mL
O=C(O)c1cc(-c2ccc(C34CCNCC3C4)cc2)cc(-n2cc(-c3ccc(C(F)(F)F)cc3)nn2)c1 (stereo not given),Ki,[1],0.3 µM
same,IC50,P2Y purinoceptor 14 [13],1.16 µM
same,Ki,[2],2.63 µM
same,Ratio IC50,Homo sapiens,3.3
same,IC50,P2Y purinoceptor 14 [4],0.359 µM
C[N+]12CCC(c3ccc(-c4cc(C(=O)O)cc5cc(-c6ccc(C(F)(F)F)cc6)ccc45)cc3)(CC1)CC2,Fu,[6],0.94%
same,IC50,P2Y purinoceptor 14 [13],0.0563 µM
same,solubility,[11]; buffer,1.72 µg/mL
same,Fu,[8],1.13%
same,fold change (FC),[15],0.24
same,IC50,P2Y purinoceptor 14 [4],0.0383 µM
same,solubility,[12]; buffer,2.24 µg/mL
NC(=O)c1cc(-c2ccc(C3CCNCC3)cc2)cc(-n2cc(-c3ccc(C(F)(F)F)cc3)nn2)c1,IC50,P2Y purinoceptor 14 [4],> 100 µM
O=C(O)c1cc(-c2ccc(C34CCN(CC3)CC4)cc2)cc(-n2cc(-c3ccc(C(F)(F)F)cc3)nn2)c1,Papp,[16],0.9 nm/s
same,IC50,Cytochrome P450 2C9,> 30 µM
same,concentration at 2 h,[17],0.206 µM
same,Stability,[18],79.5%
same,t1/2,[19],3.2 h
same,IC50,HepG2,> 20 µM
same,Cmax,[20],0.9 µg/mL
same,Tmax,[21],3 to 4 h
same,IC50,P2Y purinoceptor 14 [13],0.845 µM
same,bioavailability,[22],100%
same,Stability,[23],89.4%
same,half-life,[24],0.72 h
same,IC50,Cytochrome P450 2C19,> 30 µM
same,solubility,"[11]; aqueous, read-out: solubility",0.1 to 1.1 µg/mL
same,Stability,[25],86.8%
same,fold change (FC),[15],-0.09
same,concentration at 4 h,[26],0.163 µM
same,Stability,[27],102%
same,IC50,P2Y purinoceptor 14 [4],0.105 µM
same,IC50,[28],16.8 µM
same,IC50,Cytochrome P450 2D6,> 30 µM
same,half-life,[29],4.6 h
same,Stability,[30],106%
same,t1/2,[31],1.8 h
same,t1/2,[32],5.18 h
same,solubility,"[12]; aqueous, read-out: solubility",2.8 to 14.5 µg/mL
same,Drug uptake,[33],200 to 400 ng/kg
NCCCNC(=O)c1ccc(-c2cc(C(=O)O)cc(-n3cc(-c4ccc(C(F)(F)F)cc4)nn3)c2)s1,Fu,[6],0.83%
same,Ki,[34],4.34 µM
same,Activity,Mus musculus,Active
O=C(O)c1[nH]c(-c2ccc(C3=CCNCC3)cc2)cc1-n1cc(-c2ccc(C(F)(F)F)cc2)nn1,IC50,P2Y purinoceptor 14 [4],> 100 µM
